Measured values: ChEMBL document CHEMBL1141405, “Design and synthesis of novel sulfonamide-containing bradykinin hB2 receptor antagonists. 2. Synthesis and structure-activity relationships of alpha,alpha-cycloalkylglycine sulfonamides” (J Med Chem, 2007)
Activity calls are given as the source filed them. The rule behind the calls is not given here.

Assays:
[1] = target: T1, B2 bradykinin receptor (Cavia porcellus) (UniProt O70526); assay: Inhibition of BK-induced bronchoconstriction in Dunkin Hartley guinea pig at 100 nmol/kg, it; format: functional; set-up: scale not given: the % may be the effect or the level left
T1 sequence (whole entry): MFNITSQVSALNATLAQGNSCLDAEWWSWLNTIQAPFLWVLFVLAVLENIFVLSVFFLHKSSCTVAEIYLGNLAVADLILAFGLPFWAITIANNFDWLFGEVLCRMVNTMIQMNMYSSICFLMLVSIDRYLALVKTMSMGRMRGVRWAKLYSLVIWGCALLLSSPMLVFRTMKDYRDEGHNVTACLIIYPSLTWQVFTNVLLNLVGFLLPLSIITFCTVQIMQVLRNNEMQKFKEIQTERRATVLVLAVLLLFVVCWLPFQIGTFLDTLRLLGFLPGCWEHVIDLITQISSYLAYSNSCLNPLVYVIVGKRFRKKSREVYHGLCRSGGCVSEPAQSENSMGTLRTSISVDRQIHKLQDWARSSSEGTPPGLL
Method in brief: (§1)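 Compound was given intratracheally to anaesthetized guinea pigs. Five min later, BK (10 nmol/kg iv) challenge was given and repeated every 30 min for 210 min. Pulmonary insufflation pressure was monitored. Result is Σ%: residual BK response as % of basal, normalized to control at 5–210 min time points, expressed as % of theoretical maximum.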

[2] = target: T1, B2 bradykinin receptor (Cavia porcellus); assay: Effect on BK-induced hypotension in Dunkin Hartley guinea pig at 100 nmol/kg, it; format: functional
Method in brief: as §1, with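 “Blood” for “Pulmonary insufflation”, “each observation” for “5–210 min”, “(5–210 min),” for “points,”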

[3] = target: T1, B2 bradykinin receptor (Cavia porcellus); assay: Inhibition of BK-induced bronchoconstriction in Dunkin Hartley guinea pig at 30 nmol/kg, it; format: functional; set-up: scale not given: the % may be the effect or the level left; method in brief: as §1
[4] = target: T1, B2 bradykinin receptor (Cavia porcellus); assay: Inhibition of BK-induced bronchoconstriction in Dunkin Hartley guinea pig at 10 nmol/kg, it; format: functional; set-up: scale not given: the % may be the effect or the level left; method in brief: as §1
B1 bradykinin receptor = target: T2, B1 bradykinin receptor (Homo sapiens, UniProt P46663); assay: Binding affinity to human bradykinin B1 receptor
T2 sequence (P46663 whole entry): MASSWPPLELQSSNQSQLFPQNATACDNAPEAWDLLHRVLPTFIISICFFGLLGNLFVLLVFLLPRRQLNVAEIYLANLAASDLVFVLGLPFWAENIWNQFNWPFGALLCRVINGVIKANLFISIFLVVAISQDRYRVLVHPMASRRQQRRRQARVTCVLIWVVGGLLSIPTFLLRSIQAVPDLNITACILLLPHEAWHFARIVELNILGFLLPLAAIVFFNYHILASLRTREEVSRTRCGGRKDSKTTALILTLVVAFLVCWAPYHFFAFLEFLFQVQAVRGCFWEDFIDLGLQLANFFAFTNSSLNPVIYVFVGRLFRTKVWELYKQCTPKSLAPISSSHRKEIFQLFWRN

[5] = target: Muscarinic acetylcholine receptor (Homo sapiens) (UniProt P20309+P08173+P11229+P08172+P08912); assay: Activity at muscarinic receptor at 1 uM; format: protein assay
Homo sapiens = species on record: Homo sapiens; assay: Activity at nicotinic receptor at 1 uM
B2 bradykinin receptor [6] = target: T3, B2 bradykinin receptor (Homo sapiens, UniProt P30411); assay: Displacement of [3H]BK from human bradykinin B2 receptor transfected in CHO cells; format: cell-based
T3 sequence (P30411 whole entry): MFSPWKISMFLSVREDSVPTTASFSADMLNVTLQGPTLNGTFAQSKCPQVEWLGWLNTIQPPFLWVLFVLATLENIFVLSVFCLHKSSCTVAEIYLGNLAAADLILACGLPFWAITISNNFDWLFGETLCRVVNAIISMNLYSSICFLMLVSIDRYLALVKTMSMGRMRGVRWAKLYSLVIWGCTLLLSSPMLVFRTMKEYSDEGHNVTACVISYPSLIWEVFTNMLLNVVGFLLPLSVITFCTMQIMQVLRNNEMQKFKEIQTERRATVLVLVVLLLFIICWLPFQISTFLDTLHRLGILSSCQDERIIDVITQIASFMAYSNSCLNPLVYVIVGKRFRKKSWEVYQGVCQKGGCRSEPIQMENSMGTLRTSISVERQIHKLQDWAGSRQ
Method in brief: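 pKi from inhibition of specific [3H]-BK binding to membrane preparations of CHO cells stably transfected with the human B2 receptor.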

B2 bradykinin receptor [7] = target: T3, B2 bradykinin receptor; assay: Antagonist potency at human bradykinin B2 receptor assessed as effect on inositol monophosphate accumulation in CHOdhfr- cells; format: functional, cell-based; conditions: read-out: pA2 (converted)
Method in brief: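 pA2 derived from antagonism of bradykinin-stimulated inositol monophosphate accumulation in CHOdhfr- cells stably transfected with the human B2 receptor.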

B2 bradykinin receptor [8] = target: T4, B2 bradykinin receptor (Cavia porcellus, UniProt O70526); assay: Antagonist potency on BK-induced contraction of guinea pig ileum longitudinal smooth muscle; format: functional, tissue-based; conditions: read-out: pA2 (converted)
T4 sequence (O70526 whole entry): T1 sequence (whole entry)

[9] = target: T1, B2 bradykinin receptor (Cavia porcellus); assay: Inhibition of BK-induced bronchoconstriction in Dunkin Hartley guinea pig at 300 nmol/kg, it; format: functional; set-up: scale not given: the % may be the effect or the level left; method in brief: as §1
[10] = target: T1, B2 bradykinin receptor (Cavia porcellus); assay: Effect on BK-induced hypotension in Dunkin Hartley guinea pig at 300 nmol/kg, it; format: functional
Method in brief: as §1, with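 “Blood” for “Pulmonary insufflation”, “each observation” for “5–210 min”, “(5–210 min),” for “points,”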

Compound: Cc1cc(C)c2cccc(OCc3c(Cl)ccc(S(=O)(=O)NC4(C(=O)N5CCN(C(=O)[C@@H](N)CCC[N+](C)(C)C)CC5)CCOCC4)c3Cl)c2n1 [FASITIBANT]
- Activity [1]: 13%
- Activity [2]: 60%
- Activity [3]: 39%
- Activity [4]: 63%
- Ki (B1 bradykinin receptor): > 10000 nM
- Activity [5]: inactive
- Activity (Homo sapiens): inactive

Compound: Cc1cc(C)c2cccc(OCc3c(Cl)ccc(S(=O)(=O)N4CCC[C@@H]4C(=O)NCCCNC(=O)c4ccc(C(=N)N)cc4)c3Cl)c2n1
- Ki (B2 bradykinin receptor [6]): 0.398 nM
- Kb (B2 bradykinin receptor [7]): 0.398 nM
- Kb (B2 bradykinin receptor [8]): 0.316 nM
- Activity [9]: 96%
- Activity [4]: 73%
- Ki (B1 bradykinin receptor): > 10000 nM
- Activity [10]: 100%

Compound: Cc1cc(C)c2cccc(OCc3c(Cl)ccc(S(=O)(=O)NC4(C(=O)N5CCN(C(=O)C[C@@H](N)CCCN(C)C)CC5)CCCC4)c3Cl)c2n1
- Ki (B2 bradykinin receptor [6]): 0.631 nM
- Kb (B2 bradykinin receptor [7]): 1.58 nM
- Kb (B2 bradykinin receptor [8]): 0.0398 nM
- Activity [9]: 21%
- Ki (B1 bradykinin receptor): > 10000 nM
- Activity [10]: 51%

Compound: Cc1cc(C)c2cccc(OCc3c(Cl)ccc(S(=O)(=O)NC(C)(C)C(=O)N4CCN(C(=O)[C@@H](N)CCCCNC(=N)N)CC4)c3Cl)c2n1
- Ki (B2 bradykinin receptor [6]): 0.631 nM
- Kb (B2 bradykinin receptor [7]): 0.794 nM
- Kb (B2 bradykinin receptor [8]): 0.1 nM
- Activity [9]: 54%
- Ki (B1 bradykinin receptor): > 10000 nM
- Activity [10]: 78%
